Assay results as given in ChEMBL document CHEMBL5257020, “Discovery of a 9-mer Cationic Peptide (LTX-315) as a Potential First in Class Oncolytic Peptide” (J Med Chem, 2016).
Where a SMILES comes first, the peptide text is derived from it. [ ]: non-standard residue; d: D form. ξ: configuration not given here. ξDip = NC(C(=O)O)C(c1ccccc1)c1ccccc1

Tests used:
[1] = Stability in pooled and cryopreserved rat hepatocytes assessed as intrinsic clearance measured per 10^6 cells at 1 uM measured for 90 mins by LC-MS/MS analysis; format: ADME, cell-based, Hepatocyte; conditions: read-out: CLH
In short: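 Pooled cryopreserved hepatocytes at 0.5 million cells/mL, incubated at about 37 °C with 1 μM initial peptide. Supernatant after centrifugation analysed by LC–MS/MS (MRM) using a D-Trp7,9,10-substance P internal standard. Peak height was referenced to time zero, and t1/2 = −0.693/slope of ln concentration vs time. Clint = 0.693/t1/2 × Vinc per million cells. Testosterone, midazolam and 4-methylumbelliferone were the positive controls. Duplicates; mean of two experiments.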

[2] = Stability in pooled and cryopreserved human hepatocytes assessed as half life at 1 uM measured for 90 mins by LC-MS/MS analysis; format: ADME, cell-based, Hepatocyte
In short: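 Pooled cryopreserved rat or human hepatocytes, 0.5 million cells/mL, ~37 °C, peptide at 1 μM initial. Supernatants analysed by LC–MS/MS with peak height referenced to time zero. t1/2 = −0.693/slope of ln concentration vs time. Duplicate experiments. Testosterone, midazolam and 4-methylumbelliferone served as metabolic-competence controls.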

[3] = Drug recovery in human plasma incubated for 20 hrs in presence of serine protease inhibitor AEBSF (reference value: 176 ng/ml); format: ADME, cell-free
[4] = Protein binding in human plasma assessed as bound fraction at 200 to 1000 ng/ml incubated for 20 hrs in presence of AEBSF by LC-MS/MS analysis; format: ADME, cell-free; conditions: dose 200-1000 ng/ml, read-out: PPB
In short: (§1)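 Pooled plasma (human volunteers; Han Wistar rat; Beagle dog) containing AEBSF 1 mg/mL. Spiked to 200, 500 or 1000 ng/mL final, in duplicate. Ultracentrifuged 45 000 rpm, 37 °C, 20 h. Supernatant quantified by LC–MS/MS. % bound = [(C − CS)/C] × 100. Values are upper limits because of residual degradation.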

[5] = Protein binding in Han Wistar rat plasma assessed as bound fraction at 200 to 1000 ng/ml incubated for 20 hrs in presence of AEBSF by LC-MS/MS analysis; format: ADME, cell-free; conditions: dose 200-1000 ng/ml, read-out: PPB; in short: as §1
[6] = Ratio of drug concentration in rat blood to plasma measured after 60 mins by LC-MS/MS analysis; format: ADME, cell-free
In short: (§2)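 Pooled fresh whole blood (≥3 male and 3 female human, beagle dog or rat donors) spiked to 200 ng/mL. Incubated ~37 °C on rotary mixer over 0–120 min. Hematocrit determined. Blood and plasma analysed by LC–MS/MS. Blood/plasma ratio = Cb/C. Cell association = {[C(1 − H)]/Cb} × 100. Values at 60 min, mean of two independent measurements.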

[7] = Ratio of drug concentration in Beagle dog blood to plasma measured after 60 mins by LC-MS/MS analysis; format: ADME, cell-free, Canis lupus familiaris; in short: as §2
[8] = Ratio of drug concentration in human blood to plasma measured after 60 mins by LC-MS/MS analysis; format: ADME, cell-free; in short: as §2
[9] = Drug uptake in rat Red blood cells at 60 mins by LC-MS/MS analysis; format: ADME, cell-based; conditions: erythrocyte, 1 h; in short: as §2
[10] = Drug uptake in human red blood cells at 60 mins by LC-MS/MS analysis; format: ADME, cell-based; conditions: erythrocyte, 1 h; in short: as §2
Cytochrome P450 1A2 [11] = molecular target: T1, Cytochrome P450 1A2 (Homo sapiens, UniProt P05177); assay: Inhibition of CYP1A2 in human liver microsomes using as phenacetin substrate assessed as reduction in O-deethylation of phenacetin incubated for 5 mins in presence of beta-NADPH by LC-MS/MS analysis; format: ADME, Microsome
In short: (§3)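 Pooled human liver microsomes (50 donors) in 100 mM phosphate, pH 7.4, with 2 mM β-NADPH. Protein 0.1 mg/mL (2A6, 2C8, 2C9, 2E1, 3A4) or 0.3 mg/mL (1A2, 2B6, 2C19, 2D6). Test article 0–100 μM final, preincubated ~37 °C 5 or 30 min before isoform-selective substrate. Quenched in methanol with internal standard. Metabolite measured by LC–MS/MS against standard curve. Duplicates, with selective inhibitor positive controls.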

Cytochrome P450 2A6 [12] = molecular target: T2, Cytochrome P450 2A6 (Homo sapiens, UniProt P11509); assay: Inhibition of CYP2A6 in human liver microsomes using coumarin as substrate assessed as reduction in substrate hydroxylation incubated for 5 mins in presence of beta-NADPH measured by LC-MS/MS analysis; format: ADME, Microsome; in short: as §3
Cytochrome P450 2B6 = Cytochrome P450 2B6 (Homo sapiens, UniProt P20813); assay: Inhibition of CYP2B6 in human liver microsomes using bupropion as substrate assessed as reduction in substrate hydroxylation incubated for 5 mins in presence of beta-NADPH measured by LC-MS/MS analysis; format: ADME, Microsome; in short: as §3
Cytochrome P450 2C9 [13] = molecular target: T3, Cytochrome P450 2C9 (Homo sapiens, UniProt P11712); assay: Inhibition of CYP2C9 in human liver microsomes using diclofenac as substrate assessed as reduction in substrate hydroxylation incubated for 5 mins in presence of beta-NADPH measured by LC-MS/MS analysis; format: ADME, Microsome; in short: as §3
Cytochrome P450 2D6 = Cytochrome P450 2D6 (Homo sapiens, UniProt P10635); assay: Inhibition of CYP2D6 in human liver microsomes using bufuralol as substrate assessed as reduction in substrate hydroxylation incubated for 5 mins in presence of beta-NADPH measured by LC-MS/MS analysis; format: ADME, Microsome; in short: as §3
Cytochrome P450 2E1 = Cytochrome P450 2E1 (Homo sapiens, UniProt P05181); assay: Inhibition of CYP2E1 in human liver microsomes using chlorzoxazone as substrate assessed as reduction in substrate hydroxylation incubated for 5 mins in presence of beta-NADPH measured by LC-MS/MS analysis; format: ADME, Microsome; in short: as §3
Cytochrome P450 3A4 [14] = molecular target: T4, Cytochrome P450 3A4 (Homo sapiens, UniProt P08684); assay: Inhibition of CYP3A4 in human liver microsomes using testosterone as substrate assessed as reduction in substrate hydroxylation incubated for 5 mins in presence of beta-NADPH measured by LC-MS/MS analysis; format: ADME, Microsome; in short: as §3
Cytochrome P450 3A4 [15] = molecular target: T4, Cytochrome P450 3A4; assay: Inhibition of CYP3A4 in human liver microsomes using midazolam as substrate assessed as reduction in substrate hydroxylation incubated for 5 mins in presence of beta-NADPH measured by LC-MS/MS analysis; format: ADME, Microsome; in short: as §3
Cytochrome P450 1A2 [16] = molecular target: T1, Cytochrome P450 1A2; assay: Inhibition of CYP1A2 in human liver microsomes using as phenacetin substrate assessed as reduction in O-deethylation of phenacetin incubated for 30 mins in presence of beta-NADPH by LC-MS/MS analysis; format: ADME, Microsome; in short: as §3
Cytochrome P450 2A6 [17] = molecular target: T2, Cytochrome P450 2A6; assay: Inhibition of CYP2A6 in human liver microsomes using coumarin as substrate assessed as reduction in substrate hydroxylation incubated for 30 mins in presence of beta-NADPH measured by LC-MS/MS analysis; format: ADME, Microsome; in short: as §3
Cytochrome P450 2C8 = Cytochrome P450 2C8 (Homo sapiens, UniProt P10632); assay: Inhibition of CYP2C8 in human liver microsomes using paclitaxel as substrate assessed as reduction in substrate hydroxylation incubated for 30 mins in presence of beta-NADPH measured by LC-MS/MS analysis; format: ADME, Microsome; in short: as §3
Cytochrome P450 2C9 [18] = molecular target: T3, Cytochrome P450 2C9; assay: Inhibition of CYP2C9 in human liver microsomes using diclofenac as substrate assessed as reduction in substrate hydroxylation incubated for 30 mins in presence of beta-NADPH measured by LC-MS/MS analysis; format: ADME, Microsome; in short: as §3
Cytochrome P450 3A4 [19] = molecular target: T4, Cytochrome P450 3A4; assay: Inhibition of CYP3A4 in human liver microsomes using testosterone as substrate assessed as reduction in substrate hydroxylation incubated for 30 mins in presence of beta-NADPH measured by LC-MS/MS analysis; format: ADME, Microsome; in short: as §3

T4 sequence (P08684 whole entry): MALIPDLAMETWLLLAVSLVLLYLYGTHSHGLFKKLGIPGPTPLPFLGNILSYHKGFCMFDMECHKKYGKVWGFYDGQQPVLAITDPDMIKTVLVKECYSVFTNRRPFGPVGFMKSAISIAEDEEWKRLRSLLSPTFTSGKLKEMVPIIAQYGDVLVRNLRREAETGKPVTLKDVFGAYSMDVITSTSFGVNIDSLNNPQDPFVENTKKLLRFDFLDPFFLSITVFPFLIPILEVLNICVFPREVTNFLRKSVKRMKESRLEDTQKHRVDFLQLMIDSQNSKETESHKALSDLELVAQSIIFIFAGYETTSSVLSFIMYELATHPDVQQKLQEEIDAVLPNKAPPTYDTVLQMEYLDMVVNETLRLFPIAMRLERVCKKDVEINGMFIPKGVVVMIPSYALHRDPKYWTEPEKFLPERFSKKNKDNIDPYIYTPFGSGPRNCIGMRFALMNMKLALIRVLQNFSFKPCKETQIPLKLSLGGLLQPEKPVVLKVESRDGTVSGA
T3 sequence (P11712 whole entry): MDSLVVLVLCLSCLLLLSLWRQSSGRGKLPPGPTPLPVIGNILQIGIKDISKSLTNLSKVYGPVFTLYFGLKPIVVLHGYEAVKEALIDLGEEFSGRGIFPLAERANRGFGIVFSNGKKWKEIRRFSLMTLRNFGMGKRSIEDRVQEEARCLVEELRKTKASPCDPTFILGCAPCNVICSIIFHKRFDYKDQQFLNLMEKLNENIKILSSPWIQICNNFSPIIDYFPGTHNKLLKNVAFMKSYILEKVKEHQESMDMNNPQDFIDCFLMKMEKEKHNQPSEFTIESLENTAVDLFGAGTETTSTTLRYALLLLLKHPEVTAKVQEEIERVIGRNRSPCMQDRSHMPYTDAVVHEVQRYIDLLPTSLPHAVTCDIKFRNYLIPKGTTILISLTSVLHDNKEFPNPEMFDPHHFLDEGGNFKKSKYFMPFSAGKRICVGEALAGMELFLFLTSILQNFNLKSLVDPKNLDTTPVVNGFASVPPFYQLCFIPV
T1 sequence (P05177 whole entry, canonical isoform): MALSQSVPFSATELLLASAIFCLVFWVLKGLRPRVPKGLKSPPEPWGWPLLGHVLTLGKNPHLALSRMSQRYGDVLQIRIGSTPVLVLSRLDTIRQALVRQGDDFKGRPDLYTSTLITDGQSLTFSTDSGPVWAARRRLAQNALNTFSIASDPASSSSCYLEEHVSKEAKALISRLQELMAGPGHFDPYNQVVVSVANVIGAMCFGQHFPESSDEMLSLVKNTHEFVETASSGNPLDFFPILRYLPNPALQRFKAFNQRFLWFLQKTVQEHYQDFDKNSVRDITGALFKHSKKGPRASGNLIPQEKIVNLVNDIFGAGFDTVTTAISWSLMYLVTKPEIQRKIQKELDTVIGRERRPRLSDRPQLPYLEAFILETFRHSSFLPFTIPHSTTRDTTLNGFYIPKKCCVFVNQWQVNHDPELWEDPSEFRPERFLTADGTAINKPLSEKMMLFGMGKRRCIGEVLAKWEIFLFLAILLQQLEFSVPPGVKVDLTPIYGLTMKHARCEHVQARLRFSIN
T2 sequence (P11509 whole entry): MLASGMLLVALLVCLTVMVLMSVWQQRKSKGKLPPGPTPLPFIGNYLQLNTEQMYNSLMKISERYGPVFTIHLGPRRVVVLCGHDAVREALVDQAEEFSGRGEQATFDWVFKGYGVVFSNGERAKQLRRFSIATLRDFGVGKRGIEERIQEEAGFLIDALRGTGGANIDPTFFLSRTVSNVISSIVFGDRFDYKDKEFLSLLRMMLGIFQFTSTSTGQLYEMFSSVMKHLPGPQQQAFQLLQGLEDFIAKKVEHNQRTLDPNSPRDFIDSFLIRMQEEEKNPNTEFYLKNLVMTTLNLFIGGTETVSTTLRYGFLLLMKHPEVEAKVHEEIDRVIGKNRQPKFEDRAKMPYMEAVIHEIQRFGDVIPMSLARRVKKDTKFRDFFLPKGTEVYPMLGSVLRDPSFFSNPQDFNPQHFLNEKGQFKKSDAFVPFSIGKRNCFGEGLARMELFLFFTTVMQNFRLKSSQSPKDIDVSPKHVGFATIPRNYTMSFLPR
Chain of Cytochrome P450 2D6 (P10635 whole entry): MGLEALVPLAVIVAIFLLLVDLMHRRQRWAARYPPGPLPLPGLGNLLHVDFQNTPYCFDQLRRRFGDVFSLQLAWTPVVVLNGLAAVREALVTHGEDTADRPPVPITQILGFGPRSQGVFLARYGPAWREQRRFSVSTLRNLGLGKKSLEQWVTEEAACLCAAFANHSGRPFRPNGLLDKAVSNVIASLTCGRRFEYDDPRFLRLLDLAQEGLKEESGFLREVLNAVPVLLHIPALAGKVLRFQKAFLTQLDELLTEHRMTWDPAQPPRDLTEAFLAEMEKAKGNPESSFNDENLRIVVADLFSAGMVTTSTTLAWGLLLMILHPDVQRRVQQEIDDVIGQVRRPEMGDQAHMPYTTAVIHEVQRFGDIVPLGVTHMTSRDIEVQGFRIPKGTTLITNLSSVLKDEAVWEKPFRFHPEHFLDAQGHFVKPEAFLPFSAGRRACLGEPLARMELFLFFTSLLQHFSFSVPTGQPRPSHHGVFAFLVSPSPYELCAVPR
Chain of Cytochrome P450 2B6 (P20813 whole entry): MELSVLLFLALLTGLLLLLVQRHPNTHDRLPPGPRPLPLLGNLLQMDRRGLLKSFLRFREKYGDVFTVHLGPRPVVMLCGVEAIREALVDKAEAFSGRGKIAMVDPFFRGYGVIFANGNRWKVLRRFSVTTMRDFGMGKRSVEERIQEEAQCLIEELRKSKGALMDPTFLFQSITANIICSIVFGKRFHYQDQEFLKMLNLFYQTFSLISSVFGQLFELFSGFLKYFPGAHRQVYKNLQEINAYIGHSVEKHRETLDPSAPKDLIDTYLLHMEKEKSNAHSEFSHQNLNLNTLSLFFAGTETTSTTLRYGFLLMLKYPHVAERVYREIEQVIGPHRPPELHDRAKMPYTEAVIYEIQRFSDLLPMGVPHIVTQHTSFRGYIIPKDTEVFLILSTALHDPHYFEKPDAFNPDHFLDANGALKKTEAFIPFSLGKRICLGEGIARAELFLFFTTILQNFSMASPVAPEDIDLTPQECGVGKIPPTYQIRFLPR
Chain of Cytochrome P450 2E1 (P05181 whole entry): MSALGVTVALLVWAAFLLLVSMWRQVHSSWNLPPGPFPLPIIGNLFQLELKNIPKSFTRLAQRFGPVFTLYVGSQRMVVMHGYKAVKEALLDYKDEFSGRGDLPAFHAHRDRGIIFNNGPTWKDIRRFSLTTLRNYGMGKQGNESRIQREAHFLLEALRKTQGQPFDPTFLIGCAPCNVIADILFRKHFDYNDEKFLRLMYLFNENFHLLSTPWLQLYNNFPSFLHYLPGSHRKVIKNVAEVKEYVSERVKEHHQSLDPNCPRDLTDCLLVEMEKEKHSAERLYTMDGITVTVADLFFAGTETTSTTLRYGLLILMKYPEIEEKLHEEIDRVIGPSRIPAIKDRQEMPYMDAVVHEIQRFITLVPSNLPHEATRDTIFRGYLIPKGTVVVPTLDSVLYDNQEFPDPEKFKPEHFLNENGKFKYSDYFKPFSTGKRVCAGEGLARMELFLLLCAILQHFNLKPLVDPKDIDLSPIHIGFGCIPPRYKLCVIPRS
Chain of Cytochrome P450 2C8 (P10632 whole entry): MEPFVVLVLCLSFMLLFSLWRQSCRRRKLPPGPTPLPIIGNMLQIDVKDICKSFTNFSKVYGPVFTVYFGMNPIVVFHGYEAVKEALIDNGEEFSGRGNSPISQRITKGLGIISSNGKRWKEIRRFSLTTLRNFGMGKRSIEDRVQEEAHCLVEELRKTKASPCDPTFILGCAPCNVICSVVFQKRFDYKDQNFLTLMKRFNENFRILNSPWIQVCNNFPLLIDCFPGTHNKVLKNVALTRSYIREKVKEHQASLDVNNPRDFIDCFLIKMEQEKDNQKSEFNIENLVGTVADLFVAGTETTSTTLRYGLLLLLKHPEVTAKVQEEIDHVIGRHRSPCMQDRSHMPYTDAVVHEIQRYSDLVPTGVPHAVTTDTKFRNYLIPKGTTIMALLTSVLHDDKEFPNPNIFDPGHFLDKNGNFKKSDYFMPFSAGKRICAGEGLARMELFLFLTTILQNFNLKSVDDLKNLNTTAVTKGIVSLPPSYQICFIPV

- hepatocyte CLint at 1 µM [1]: 20 µL/min/1e6 cells
- half-life at 1 µM [2]: 1.07 h
- Drug recovery [3]: 131 ng/mL
- fraction unbound at 20 h [4]: > 0.2
- fraction unbound at 20 h [5]: > 0.25
- blood plasma ratio at 1 h [6]: 1.03
- blood plasma ratio at 1 h [7]: 2.19
- blood plasma ratio at 1 h [8]: 0.76
- Drug uptake [9]: 44%
- Drug uptake [10]: 27%
- IC50 (Cytochrome P450 1A2 [11]): 37.9 µM
- IC50 (Cytochrome P450 2A6 [12]): 7 µM
- IC50 (Cytochrome P450 2B6): 27.7 µM
- IC50 (Cytochrome P450 2C9 [13]): 8.8 µM
- IC50 (Cytochrome P450 2D6): 21.9 µM
- IC50 (Cytochrome P450 2E1): 30.9 µM
- IC50 (Cytochrome P450 3A4 [14]): 9.3 µM
- IC50 (Cytochrome P450 3A4 [15]): 18.8 µM
- IC50 (Cytochrome P450 1A2 [16]): > 100 µM
- IC50 (Cytochrome P450 2A6 [17]): 26.3 µM
- IC50 (Cytochrome P450 2C8): 7.9 µM
- IC50 (Cytochrome P450 2C9 [18]): 8.7 µM
- IC50 (Cytochrome P450 3A4 [19]): 12.1 µM
SMILES: NCCCC[C@H](NC(=O)C(NC(=O)[C@H](Cc1c[nH]c2ccccc12)NC(=O)[C@H](CCCCN)NC(=O)[C@H](CCCCN)NC(=O)[C@H](Cc1c[nH]c2ccccc12)NC(=O)[C@H](Cc1c[nH]c2ccccc12)NC(=O)[C@H](CCCCN)NC(=O)[C@@H](N)CCCCN)C(c1ccccc1)c1ccccc1)C(N)=O (stereo partly drawn) (H-KKWWKKW[ξDip]K-NH2)
